From the EternaBench riboswitch data

System: MS2 coat protein
Experiment: apparent Kd, MS2 coat protein; higher = weaker binding; RNA-MaP array; tryptophan 2.4 mM where present
How it was run: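 The titrant was SNAP-549-labelled MS2 coat protein, run from 0.7 or 1.5 nM in doubling steps to 3 µM. It was applied to designs transcribed by stalled E. coli RNA polymerase on Illumina sequencing-chip clusters, without ligand first and then with constant ligand, in 100 mM Tris-HCl pH 7.5, 80 mM KCl, 4 mM MgCl2, BSA, DTT, yeast tRNA and Tween-20. The apparent Kd is the median of filtered per-cluster binding-curve fits, with green signal normalised to red-channel RNA signal and control-cluster median Fmax.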

[1] = designed as: ON switch for tryptophan, no ligand
[2] = ligand present: tryptophan, designed as: ON switch for tryptophan
[3] = designed as: OFF switch for tryptophan, no ligand
[4] = ligand present: tryptophan, designed as: OFF switch for tryptophan

| Sequence | apparent Kd [1] | apparent Kd [2] | apparent Kd [3] | apparent Kd [4] |
| --- | --- | --- | --- | --- |
| AAAUGUACGUCGGCCGCCACUGCGCUGAAGACAGUCACAUGAGGAUCACCCAUGUACGACAAGGGUAGGACCGGGAUGUGAGGGU | 91.4 nM | 44.7 nM |  |  |
| AACAUGAGGAUCACCCAUGUCCUCAUGAUUCGAGGACCGGUACGGCCGCCACUCGGUCCUCGCGAGGAGGAGUCAAAGACUCCAA | 178 nM | 393 nM |  |  |
| AAUAAACAUGAGGAUCACCCAUGUUGUUGACGAGGACCGGUACGGCCGCCACUCGACAUGAGGAUCACCCAUGUUGUCACAUGAG | 180 nM | 151 nM |  |  |
| AAUAAUAUCCUCAUGUGAGUCGUACCAUAACGAGGACCGGUACGGCCGCCACUCGAACAUGAGGAUCACCCAUGUAGGUAUGAUA | 85.9 nM | 200 nM |  |  |
| AAUCAUGAAAACAUGACAUGAGGAUCACUCCGAGGACCGGUACGGCCGCCACUCGCGAGGAGGCGGACAUGAGGAUCACCCAUGU | 254 nM | 66.3 nM |  |  |
| AAUGUAUGCCACAUGAGGAUCACCCAUGUGCGAGGACCGGUACGGCCGCCACUCGGUCGGUGGUUAAUGAAGAUAUACAAUAAUG |  |  | 11.5 nM | 15.5 nM |
| ACACAUGAGGAUCACCCAUGUUGAGGAACACGAGGACCGGUACGGCCGCCACUCGACACAUGAGGAUCACCCAUGUGAUCACCCA | 141 nM | 169 nM |  |  |
| ACAUGAGGAUCACCCAUGUUUGAUGUUCCUCGAGGACCGGUACGGCCGCCACUCGAACGAGUGGCGCGCGAGUGCGCACUCGCGC | 12.2 nM | 12.5 nM |  |  |
| ACCGCGGUAUCGGCCGCCACUUGUGGGUUAAAUCUGGUACAUGAGGAUCACCCAUGUGUCUCCUCGAGGACCGGGAUAGCGUGAC | 158 nM | 23.9 nM |  |  |
| AGAAUAUAGUCGGCCGCCACUCUACAAACAUGAGGAUCACCCAUGUUCACAUAGUGGAAACACAUGAGGACCGGGACAUAGGCAU | 15.6 nM | 14.2 nM |  |  |
| AUGACUCACAAAGAAGAUAAAAUGGGUGAACGAGGACCGGUACGGCCGCCACUCGGACAUGAGGAUCACCCAUGUCCAUGUGCAA |  |  | 22.1 nM | 28.8 nM |
| AUGCAUAGCACGGCCGCCACUCCAUGUAAACAUGAGGAUCACCCAUGUAAUUUGGAUGUUUUAUAGAGGACCGGGUGAAAUGCAA |  |  | 8.88 nM | 15.1 nM |
| AUGGAGACCUCGGCCGCCACUCUCCAUGAGGAUCUCCCAUGUAACAUGAGGAUCACCCAUGUACUGAGGACCGGGAGGUCCUUGA | 9.9 nM | 10.8 nM |  |  |
| AUGGAGACCUCGGCCGCCACUCUCCAUGAGGAUCUCCCAUGUAACAUGAGGAUCACCCAUGUGCUGAGGACCGGGAGGUCCUGAA | 10.6 nM | 12 nM |  |  |
| AUUCAUGGAAACAUGACAUACAUUACCGGUCGAGGACCGGUACGGCCGCCACUCGGUUGGUGGCACAUGAGGAUCACCCAUGUUA | 26.8 nM | 26.7 nM |  |  |
| CAAUAAGUACCGGUCCUCAGAUCCUCAUGACGAGGACCGGUACGGCCGCCACUCGAAACAUGAGGAUCACCCAUGUAAUAAUAAC |  |  | 40.9 nM | 30.5 nM |
| CCAUUGAUGACGGCCGCCACUGUCUACAUGAGGAUCACCCAUGUAUAGCAGGGUGGACCUAUGGACAGGACCGGGUCACUUGUCC |  |  | 11 nM | 12.3 nM |
| CCUAUGCAGUCGGCCGCCACUGAACAUGAGGAUCACCCAUGUAUAUAAAGAUCCUGAUAUAAUAACAGGACCGGGACUGUAUAGG |  |  | 59.7 nM | 157 nM |
| CCUAUGCAGUCGGCCGCCACUGAUAAAGUUAUCUUUACCUCAGAAACAUGAGGAUCACCCAUGUACAGGACCGGGACUGUAUAGG |  |  | 12.7 nM | 19.8 nM |
| CGCGGUUGAGAUGGGCCUUUGAUAAGUCUGCGAGGACCGGUACGGCCGCCACUCGAGGACAUGAGGAUCACCCAUGUACUUCGCG |  |  | 47.3 nM | 17.8 nM |
| CUAUAAAUAGCGGCCGCCACUUACUCAUGAGGUAACAACAUGAGGAUCACCCAUGUUUGAGGAUCAAGGACCGGGCUAUUUAUAG | 29.8 nM | 17.6 nM |  |  |
| CUAUAUGGAAACAUAUAGAAGCGAAAGCAACGAGGACCGGUACGGCCGCCACUCGAAGAGUGGUGGACAUGAGGAUCACCCAUGU | 63.3 nM | 52.8 nM |  |  |
| GACCCAUGAGUUGUAAAAGCUCAUGGGUCGCGAGGACCGGUACGGCCGCCACUCGGCUGUACAUGAGGAUCACCCAUGUCAGGGU | 134 nM | 761 nM |  |  |
| GAUACUAUGAAAGUAGUAUCUACGUGUUGACGAGGACCGGUACGGCCGCCACUCGACAUGAGGAUCACCCAUGUAUAGAAUAUGU | 20.6 nM | 14.8 nM |  |  |
| GAUAUGGAAACAUGUCAGAUCCUUACCGGUCGAGGACCGGUACGGCCGCCACUCGAAAACGAGGAACAUGAGGAUCACCCAUGUA |  |  | 49.7 nM | 87.5 nM |
| GCGACCCUGAGAUCCUGCGUAACGUGAACACGAGGACCGGUACGGCCGCCACUCGAGAGAACAUGAGGAUCACCCAUGUCUGAGC |  |  | 20.4 nM | 22.2 nM |
